Screening data as filed in PubChem BioAssay.
Most compounds without a hit are left out; they make up all but 1.5% or so of the library.
NSD2 inh = inhibitors of human histone methyltransferase NSD2 | inhibition, % at 12.5 µM | hit rate 0.54% among 310,000 | NSD2 peptide methylation, AlphaScreen, 120 min
HCV NS3 hel inh = HCV NS3 helicase inhibition; NS3 helicase DNA unwinding, Cy5 molecular beacon fluorescence; inhibition, % at 10.9 µM; hit rate 0.56% among 290,000;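 active = inhibition above the mean of all tested compounds plus 3 SD, set per campaign, cut at about 35% in these data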;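 also: 0% = DMSO wells and 100% = thioflavine S control wells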
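Assay system: hepatitis C virus NS3 helicase domain fragment enzyme. Also added: annealed dual-labelled DNA beacon duplex, ATP-started. Timing: 1 h reaction at 25 °C, ATP-initiated. Technique: Cy5 fluorescence at 0 and 60 min, beacon hairpin quenching. Evaluation: % inhibition of unwinding. Replication: one well per compound.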
Casp6 inh = caspase-6 (human) enzyme inhibition | P55212 | AID 686996 | hit rate 0.53% among 350,000 | purified caspase-6, Z-VEID-R110 cleavage fluorescence | inhibition, % at 12.5 µM;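 active = mean inhibition across replicates at least about 35%, with every replicate also reaching that limit, limit read from the data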;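 also: 0% = median of neutral control wells and 100% = no fluorescence left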
DNMT1 block = inhibitors of human DNMT1 | P26358 | inhibition (reported as % activation of signal), % at 10 µM | DNMT1 molecular beacon, Hinp1I cleavage, fluorescence | hit rate 0.83% among 360,000
NS3 hel confirm = HCV NS3 helicase inhibition, confirmation assay; shares compounds with HCV NS3 hel inh; NS3 helicase DNA unwinding, Cy5 molecular beacon fluorescence; inhibition, % at 10.9 µM; hit rate 31% among 1,600;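 active = inhibition above the mean of all tested compounds plus 3 SD, cutoff set per campaign, cut at about 36% in these data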
FID counter trip = displaces DNA intercalator in HCV helicase counter-screen | shares compounds with HCV NS3 hel inh | DNA fluorescent intercalator displacement, fluorescence | inhibition, % at 7.9 µM | hit rate 4% among 1,600 | AID 1945; in the data active = inhibition above about 37%;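 also: 0% = vehicle and 100% = reference compound; higher means more displacement of ethidium bromide from the DNA hairpin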
FID counter DR = displaces fluorescent intercalator from DNA, HCV helicase counter-screen; 120 tested, under 10 active; fluorescent intercalator displacement from DNA, fluorescence; shares compounds with HCV NS3 hel inh; IC50, µM; call rule not given here
* marks the source's active call; other numbers are inactive results. Rule as the data show it, unless noted: active = inhibition above about 50%; inactive = the rest.

`OC[C@H]1Nc2ccc(C#Cc3cccnc3)cc2[C@H]2NCC[C@H]21` gave Casp6 inh 17.
Screening O=C1NC(=O)N(Cc2ccccc2)C(=O)/C1=C\C=C\c1ccco1 returned NSD2 inh 42, HCV NS3 hel inh 42*, Casp6 inh 60*, DNMT1 block 45, NS3 hel confirm 23 and FID counter trip 12.
Screening O=C(O)[C@@H]1[C@@H](CO)[C@@H]2Cn3c(cccc3=O)[C@H]1N2C(=O)c1ccccc1 returned Casp6 inh -1.
O=C(Cc1ccccc1)N1CC2(C1)[C@H](c1ccccc1)[C@@H](CO)N2Cc1cccc(F)c1 was read as Casp6 inh -1.
`COc1ccc(CC(=O)Nc2ccc3c(C(F)(F)F)cc(=O)oc3c2)cc1OC` gave NSD2 inh -2, HCV NS3 hel inh 59*, DNMT1 block -3, NS3 hel confirm -13 and FID counter trip -21.
`Cc1ccc(N2C(=O)NC(=O)/C(=C/c3ccc(-c4ccc(C(=O)O)c(Cl)c4)o3)C2=O)cc1` gave NSD2 inh 44, HCV NS3 hel inh 39*, Casp6 inh 24, DNMT1 block 41, NS3 hel confirm 36* and FID counter trip 9.
Screening Cc1cccc(N2C(=O)NC(=O)/C(=C\C=C\c3ccco3)C2=O)c1 returned HCV NS3 hel inh 27, Casp6 inh 30 and DNMT1 block 40.
`COc1ccc(OC)c(N2C(=O)/C(=C/c3ccco3)C(=O)NC2=S)c1` gave HCV NS3 hel inh 44*, NS3 hel confirm 104* and FID counter trip 62*.
Screening Cc1ccc(N2C(=O)NC(=O)/C(=C\C=C\c3ccco3)C2=O)cc1C returned NSD2 inh 65*, HCV NS3 hel inh 38*, Casp6 inh 38*, DNMT1 block 66*, NS3 hel confirm 62*, FID counter trip 15 and FID counter DR >79.
CC(C)c1ccc(-n2c(O)c(C=NC(CCS(C)=O)C(=O)O)c(=O)[nH]c2=S)cc1 (stereo not drawn) was read as HCV NS3 hel inh 40*, Casp6 inh 5, DNMT1 block 2, NS3 hel confirm -8 and FID counter trip 12.
`CC1Oc2cc3c(-c4c(O)cc(O)c5c(O)c6c(cc45)OC(C)C(C)C6=O)c(O)cc(O)c3c(O)c2C(=O)C1C` (stereo not drawn) gave HCV NS3 hel inh 50*, DNMT1 block 60*, NS3 hel confirm 96* and FID counter trip 64*.
For COc1ccc(OC)c(N2C(=O)NC(=O)/C(=C/c3ccc([N+](=O)[O-])s3)C2=O)c1 the results were HCV NS3 hel inh 25, Casp6 inh 22 and DNMT1 block 21.
For CC=Cc1ccc2n(c1=O)C[C@H]1[C@H](CO)[C@@H](C(=O)OC)[C@@H]2N1CC1CCOCC1 (mixture of isomers) the results were Casp6 inh 1.
Screening C=CCN1C(=O)NC(=O)/C(=C/C=C/c2ccccc2)C1=O returned HCV NS3 hel inh 1, Casp6 inh 1 and DNMT1 block 0.
CCN1C(=O)/C(=C\c2ccc([N+](=O)[O-])s2)C(=O)NC1=S was read as HCV NS3 hel inh 31.
Screening O=C(N/N=C/c1c(O)n(CCC2=CCCCC2)c(=O)[nH]c1=O)c1ccccc1 returned HCV NS3 hel inh 12, Casp6 inh 1 and DNMT1 block -2.
Screening C=CCN1C(=O)/C(=C/c2ccc(Br)s2)C(=O)NC1=S returned NSD2 inh 23, HCV NS3 hel inh 46*, Casp6 inh 53*, DNMT1 block 34, NS3 hel confirm 68* and FID counter trip 9.
For O=C(N/N=C/c1c(O)n(CCC2=CCCCC2)c(=S)[nH]c1=O)c1ccccc1 the results were NSD2 inh -1, HCV NS3 hel inh 40*, Casp6 inh 4, DNMT1 block -1, NS3 hel confirm 99*, FID counter trip 4 and FID counter DR >79.
`CCN(CC)c1ccc(N=Cc2c(O)n(Cc3ccco3)c(=O)[nH]c2=O)cc1` gave NSD2 inh 0, HCV NS3 hel inh 37*, Casp6 inh 3, DNMT1 block 3, NS3 hel confirm 4 and FID counter trip -2.
